For this assay, the target named is Solute carrier family 12 member 5 (Homo sapiens) (UniProt Q9H2X9). Nature of the assay: modulation of KCC2-mediated Tl+ flux in HEK cells – cell-based, HEK293-KCC2, thallium flux, FluoZin2, sodium-free, assay 3, dose response (AID 1737). Conditions: HEK293-KCC2, thallium flux FluoZin2 fluorescence, Na-free. The gist of the method: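 Material – KCC2-expressing HEK cells · Buffer or medium – Sodium-free N-methylglucamine chloride assay buffer · Dosing – 11 doses, 3-fold steps, 30 µM top · Signal – FluoZin2 fluorescence, 480/540 nm · Controls – bumetanide as positive control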

Structures are written as SMILES. Results filed as inconclusive are left out. Calls of active or inactive are those of the source.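 Rule for the calls: active = converged dose curve in at least two of three replicates, even with few points beside the midpoint; inactive = the rest, inconclusive results apart.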

Chain of Solute carrier family 12 member 5 (Homo sapiens) (Q9H2X9 whole entry, looked up): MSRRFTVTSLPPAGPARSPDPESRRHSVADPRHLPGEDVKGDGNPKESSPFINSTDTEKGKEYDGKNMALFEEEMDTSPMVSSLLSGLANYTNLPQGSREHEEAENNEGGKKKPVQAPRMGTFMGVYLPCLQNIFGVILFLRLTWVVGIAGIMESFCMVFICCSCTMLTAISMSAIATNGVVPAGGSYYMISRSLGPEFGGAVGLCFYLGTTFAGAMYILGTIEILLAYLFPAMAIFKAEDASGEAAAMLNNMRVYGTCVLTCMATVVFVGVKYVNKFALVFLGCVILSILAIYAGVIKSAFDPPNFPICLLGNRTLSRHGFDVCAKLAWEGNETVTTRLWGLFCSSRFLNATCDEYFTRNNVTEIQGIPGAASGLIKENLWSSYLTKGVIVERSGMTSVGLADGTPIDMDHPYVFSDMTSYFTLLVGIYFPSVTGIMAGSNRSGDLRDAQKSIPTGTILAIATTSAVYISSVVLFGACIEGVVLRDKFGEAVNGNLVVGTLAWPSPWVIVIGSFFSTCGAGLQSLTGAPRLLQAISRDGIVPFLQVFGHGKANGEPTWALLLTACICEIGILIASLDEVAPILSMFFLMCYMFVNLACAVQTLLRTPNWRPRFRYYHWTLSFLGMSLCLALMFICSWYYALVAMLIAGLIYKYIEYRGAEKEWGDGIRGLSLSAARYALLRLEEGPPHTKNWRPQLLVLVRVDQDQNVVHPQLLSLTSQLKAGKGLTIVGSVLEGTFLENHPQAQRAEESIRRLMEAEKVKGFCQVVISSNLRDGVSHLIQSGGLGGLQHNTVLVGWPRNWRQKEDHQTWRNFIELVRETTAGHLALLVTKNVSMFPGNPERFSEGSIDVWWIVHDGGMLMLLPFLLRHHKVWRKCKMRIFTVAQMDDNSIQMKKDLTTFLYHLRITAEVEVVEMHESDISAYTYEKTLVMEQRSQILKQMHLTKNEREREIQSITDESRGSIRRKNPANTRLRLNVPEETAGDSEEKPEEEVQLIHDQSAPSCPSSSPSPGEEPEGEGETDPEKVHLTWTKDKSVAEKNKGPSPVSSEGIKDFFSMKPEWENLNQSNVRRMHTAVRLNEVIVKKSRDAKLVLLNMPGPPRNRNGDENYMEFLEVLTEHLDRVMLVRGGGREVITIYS

One may read the EC50 as the concentration that produces a half-maximal response. As for `CC(=O)c1cccc(NC(=S)NC(=O)c2ccc(C)cc2)c1`, the EC50 is 288 nM. Under `O=[N+]([O-])c1ccc(-c2cn(-c3ccccc3F)c(=S)[nH]2)cc1` stands 318 nM. Under `NC(=S)N=Nc1c(O)n(Cc2ccccc2)c2ccccc12` stands “inactive”; under `COc1ccc(N2C(=S)N=C(Nc3cccc(C)c3)C23CCCCC3)cc1`, 417 nM; under `Cc1onc(-c2ccccc2Cl)c1C(=O)NC(=S)Nc1ccc(C(C)C)cc1`, “inactive”. To `COc1ccc(-c2nnc(-c3ccc(OCC(C)C)cc3)o2)cc1` belongs “inactive”; to `O=[N+]([O-])c1ccccc1/C=C/C=N/n1c(-c2ccc(Cl)cc2)n[nH]c1=S`, “inactive”; to `O=C(NC(=S)Nc1ccc2c(c1)OCO2)c1ccc(Cl)cc1`, “inactive”. For the molecule `COc1cccc(/C=c2\s/c(=C/C(=O)c3ccc(C)cc3)[nH]c2=O)c1OC`, the EC50 entry is “inactive”. To `Fc1cccc(F)c1/C=N/NC(=S)Nc1cccnc1` belongs “inactive”; to `CCOc1cccc(C(=O)NC(=S)Nc2cccc(C)c2)c1`, “inactive”; to `O=C(NC(=S)Nc1cccc2cccnc12)c1cccs1`, “inactive”. To `Cc1ccc(-c2n[nH]c(=S)n2/N=C/C=C\c2ccccc2[N+](=O)[O-])cc1` belongs “inactive”; to `O=c1c2ccccc2[nH]c(=S)n1CCN1CCC(=C(c2ccc(F)cc2)c2ccc(F)cc2)CC1`, “inactive”.

The record behind these values is PubChem BioAssay AID1737 (Vanderbilt High Throughput Screening Facility, 2009).
